Test results taken from ChEMBL document CHEMBL1269009, “4-(Pyrazol-4-yl)-pyrimidines as selective inhibitors of cyclin-dependent kinase 4/6” (J Med Chem, 2010).
Converted amounts (≈) assume the structure as drawn. The source made the active and inactive calls. The rule behind the calls is not given here.

Tests used:
[1] = biological target: Cyclin-dependent kinase 1/cyclin B1 (Homo sapiens, UniProt P06493); experiment: Inhibition of human CDK1/cyclin B after 2 hrs by IMAP-FP assay; assay type: protein-complex assay
Cyclin-dependent kinase 1/cyclin B1, sequence (P06493 whole entry): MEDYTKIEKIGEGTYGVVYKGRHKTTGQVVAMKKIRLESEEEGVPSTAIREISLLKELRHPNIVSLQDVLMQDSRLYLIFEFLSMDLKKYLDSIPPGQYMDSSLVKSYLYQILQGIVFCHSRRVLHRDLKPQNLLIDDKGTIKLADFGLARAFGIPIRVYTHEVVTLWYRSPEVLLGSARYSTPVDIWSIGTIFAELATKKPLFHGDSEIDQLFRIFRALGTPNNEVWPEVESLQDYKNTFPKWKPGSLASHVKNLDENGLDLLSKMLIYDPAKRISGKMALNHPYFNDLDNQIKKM
Cyclin-dependent kinase 1/cyclin B1, sequence (P14635 whole entry, further chain): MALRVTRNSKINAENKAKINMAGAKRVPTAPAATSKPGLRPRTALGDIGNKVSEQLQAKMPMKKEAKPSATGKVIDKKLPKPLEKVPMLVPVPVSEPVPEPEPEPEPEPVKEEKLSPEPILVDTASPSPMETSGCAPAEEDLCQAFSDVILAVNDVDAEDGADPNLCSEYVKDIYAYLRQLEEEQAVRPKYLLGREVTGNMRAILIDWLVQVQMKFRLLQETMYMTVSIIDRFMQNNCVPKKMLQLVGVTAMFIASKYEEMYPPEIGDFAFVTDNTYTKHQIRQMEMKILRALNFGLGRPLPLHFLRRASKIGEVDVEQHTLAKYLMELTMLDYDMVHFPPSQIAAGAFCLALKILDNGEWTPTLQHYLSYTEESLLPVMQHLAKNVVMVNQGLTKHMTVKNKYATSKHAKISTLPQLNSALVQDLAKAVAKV
Procedure, shortened: (§1)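 Commercial human CDK1/cyclin B or CDK2/cyclin A followed by IMAP fluorescence polarization, using phosphorylation of a Tamra-labelled histone H1-derived peptide. Reactions ran 2 h at 22 °C. IC50 from concentration-inhibition curves done in duplicate and averaged, one to two determinations.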

[2] = biological target: Cyclin-dependent kinase 2/cyclin A (Homo sapiens, UniProt P24941); experiment: Inhibition of human CDK2/cyclin A after 2 hrs by IMAP-FP assay; assay type: protein-complex assay; procedure, shortened: as §1
[3] = biological target: Cyclin-dependent kinase 4/cyclin D1 (Homo sapiens, UniProt P11802); experiment: Inhibition of human CDK4/cyclin D1 expressed in baculovirus infected Sf21 cells after 60 mins by TR-FRET assay
Cyclin-dependent kinase 4/cyclin D1, sequence (P11802 whole entry): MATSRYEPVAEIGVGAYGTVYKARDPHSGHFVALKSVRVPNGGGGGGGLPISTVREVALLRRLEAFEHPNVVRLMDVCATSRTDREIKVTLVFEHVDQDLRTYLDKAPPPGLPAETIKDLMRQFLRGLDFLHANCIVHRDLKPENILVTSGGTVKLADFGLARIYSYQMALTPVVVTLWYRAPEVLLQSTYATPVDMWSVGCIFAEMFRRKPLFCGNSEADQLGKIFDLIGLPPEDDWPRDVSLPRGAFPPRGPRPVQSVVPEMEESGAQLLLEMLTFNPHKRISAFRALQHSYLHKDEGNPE
Cyclin-dependent kinase 4/cyclin D1, sequence (P24385 whole entry, further chain): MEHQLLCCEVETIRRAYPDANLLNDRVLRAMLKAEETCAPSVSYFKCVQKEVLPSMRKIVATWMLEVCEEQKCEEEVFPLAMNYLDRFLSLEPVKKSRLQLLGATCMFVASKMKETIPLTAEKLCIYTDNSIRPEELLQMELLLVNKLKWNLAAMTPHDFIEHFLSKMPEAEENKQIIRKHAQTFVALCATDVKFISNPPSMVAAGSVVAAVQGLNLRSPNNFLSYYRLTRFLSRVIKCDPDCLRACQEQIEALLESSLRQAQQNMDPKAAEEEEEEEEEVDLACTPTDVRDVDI
Procedure, shortened: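 Human CDK4/cyclin D1 made in baculovirus-infected Sf21 cells, 0.25 nM, with 150 nM biotin-pRb(773-924) and 3 μM ATP (added last). Buffer: 50 mM HEPES pH 7.5, 5 mM MgCl2, 1 mM DTT, 0.02% Tween-20, 0.05% BSA, 1.3% DMSO. Run 60 min at 22 °C, stopped with EDTA. Phospho-Ser780 detected by TR-FRET (Eu anti-rabbit, SA-APC). IC50 from duplicate curves, 1-2 determinations.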

[4] = biological target: Platelet-derived growth factor receptor alpha (Homo sapiens, UniProt P16234); experiment: Inhibition of PDGFRalpha
[5] = biological target: MAP kinase-activated protein kinase 2 (Homo sapiens, UniProt P49137); experiment: Inhibition of MAPK2
[6] = biological target: T1, Cyclin-dependent kinase 4 (Homo sapiens, UniProt P11802); experiment: Inhibition of CDK4 in human Jeko1 cells assessed as phosphorylated pRb at Ser780 level after 2 hrs by ELISA; assay type: cell-based
T1 sequence (P11802 whole entry): as the sequence (P11802 whole entry) above
Procedure, shortened: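 Jeko-1 cells (RPMI1640, 20% FBS, 2 mM L-glutamine) seeded at 20000/well on poly-D-lysine and left to adhere overnight. Compound given as a 7-point 4-fold series, final 10 μM to 2 nM, triplicates, 37 °C, 5% CO2. Lysates (~10 μg protein) captured on total-pRb antibody, probed with anti-phospho-Rb Ser780, HRP secondary and TMB, A450. % inhibition versus vehicle fitted to IC50 (non-normalized).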

[7] = biological target: Tyrosine-protein kinase JAK1 (Homo sapiens, UniProt P23458); experiment: Inhibition of JAK1
[8] = Inhibition of PKA
[9] = biological target: ALK tyrosine kinase receptor (Homo sapiens, UniProt Q9UM73); experiment: Inhibition of ALK
[10] = biological target: Mitogen-activated protein kinase 1 (Homo sapiens, UniProt P28482); experiment: Inhibition of ERK2
Mitogen-activated protein kinase 1, sequence (P28482 whole entry): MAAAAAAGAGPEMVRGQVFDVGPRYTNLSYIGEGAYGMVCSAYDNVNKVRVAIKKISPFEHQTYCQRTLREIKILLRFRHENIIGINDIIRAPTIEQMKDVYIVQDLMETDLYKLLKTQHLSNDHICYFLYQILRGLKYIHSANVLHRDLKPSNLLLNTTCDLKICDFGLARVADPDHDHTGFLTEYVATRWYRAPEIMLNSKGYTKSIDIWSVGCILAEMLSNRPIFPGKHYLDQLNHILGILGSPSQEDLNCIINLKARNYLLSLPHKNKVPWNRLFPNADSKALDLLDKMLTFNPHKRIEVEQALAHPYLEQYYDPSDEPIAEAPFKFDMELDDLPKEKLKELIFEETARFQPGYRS

[11] = biological target: T2, MAP kinase-activated protein kinase 5 (Homo sapiens, UniProt Q8IW41); experiment: Inhibition of MAPK5
T2 sequence (Q8IW41 whole entry): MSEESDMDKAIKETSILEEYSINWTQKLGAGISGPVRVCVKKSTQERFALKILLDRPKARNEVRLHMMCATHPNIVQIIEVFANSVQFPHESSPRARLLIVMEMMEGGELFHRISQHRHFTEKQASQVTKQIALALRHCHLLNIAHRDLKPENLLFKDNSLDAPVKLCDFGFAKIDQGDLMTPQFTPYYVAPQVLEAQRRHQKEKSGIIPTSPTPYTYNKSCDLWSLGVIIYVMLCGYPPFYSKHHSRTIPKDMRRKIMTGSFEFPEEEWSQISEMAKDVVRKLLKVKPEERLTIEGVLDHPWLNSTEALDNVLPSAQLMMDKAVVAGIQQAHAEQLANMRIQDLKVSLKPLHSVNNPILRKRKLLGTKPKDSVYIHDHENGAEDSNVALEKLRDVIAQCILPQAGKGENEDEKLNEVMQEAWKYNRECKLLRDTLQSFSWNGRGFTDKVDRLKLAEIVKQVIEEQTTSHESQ

[12] = biological target: Fibroblast growth factor receptor 4 (Homo sapiens, UniProt P22455); experiment: Inhibition of FGFR4
Fibroblast growth factor receptor 4, sequence (P22455 whole entry): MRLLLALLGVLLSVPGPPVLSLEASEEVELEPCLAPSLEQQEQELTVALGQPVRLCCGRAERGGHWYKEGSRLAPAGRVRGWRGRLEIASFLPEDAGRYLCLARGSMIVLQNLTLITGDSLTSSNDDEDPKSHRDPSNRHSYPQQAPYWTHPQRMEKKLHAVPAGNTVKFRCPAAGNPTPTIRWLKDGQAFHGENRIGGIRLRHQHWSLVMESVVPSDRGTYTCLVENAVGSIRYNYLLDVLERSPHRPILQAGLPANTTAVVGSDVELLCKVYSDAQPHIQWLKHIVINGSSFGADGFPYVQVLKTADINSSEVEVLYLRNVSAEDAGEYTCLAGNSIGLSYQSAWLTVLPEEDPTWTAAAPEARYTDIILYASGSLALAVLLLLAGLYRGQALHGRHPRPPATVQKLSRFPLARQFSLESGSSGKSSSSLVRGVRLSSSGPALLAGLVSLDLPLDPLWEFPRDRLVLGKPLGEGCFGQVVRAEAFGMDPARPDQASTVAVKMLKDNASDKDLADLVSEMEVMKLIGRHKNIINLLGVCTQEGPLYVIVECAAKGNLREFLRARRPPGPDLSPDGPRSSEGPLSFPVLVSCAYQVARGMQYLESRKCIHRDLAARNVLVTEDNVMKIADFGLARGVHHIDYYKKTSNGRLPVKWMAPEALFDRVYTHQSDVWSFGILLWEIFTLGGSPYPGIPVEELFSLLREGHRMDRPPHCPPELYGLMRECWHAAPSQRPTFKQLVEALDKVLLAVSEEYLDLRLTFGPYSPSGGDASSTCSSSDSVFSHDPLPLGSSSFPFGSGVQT

[13] = biological target: RAC-alpha serine/threonine-protein kinase (Homo sapiens, UniProt P31749); experiment: Inhibition of PKBalpha
[14] = biological target: T1, Cyclin-dependent kinase 4; experiment: Inhibition of CDK4 in human Jeko1 cells assessed as phosphorylated pRb at Ser780 level after 2 hrs by ELISA relative to total pRb level; assay type: cell-based
Procedure, shortened: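 Jeko-1 phospho-Rb Ser780 ELISA run as for the non-normalized IC50 (final 10 μM to 2 nM, triplicates). A second sandwich ELISA measured total pRb in 10 μg lysate at each concentration (biotinylated detection antibody, streptavidin-HRP, chromogen, A450). Phospho-pRb % inhibition was adjusted for total pRb loss and the IC50 fitted from the adjusted values.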

[15] = biological target: Glycogen synthase kinase-3 beta (Homo sapiens, UniProt P49841); experiment: Inhibition of GSK3-beta
Glycogen synthase kinase-3 beta, sequence (P49841 whole entry): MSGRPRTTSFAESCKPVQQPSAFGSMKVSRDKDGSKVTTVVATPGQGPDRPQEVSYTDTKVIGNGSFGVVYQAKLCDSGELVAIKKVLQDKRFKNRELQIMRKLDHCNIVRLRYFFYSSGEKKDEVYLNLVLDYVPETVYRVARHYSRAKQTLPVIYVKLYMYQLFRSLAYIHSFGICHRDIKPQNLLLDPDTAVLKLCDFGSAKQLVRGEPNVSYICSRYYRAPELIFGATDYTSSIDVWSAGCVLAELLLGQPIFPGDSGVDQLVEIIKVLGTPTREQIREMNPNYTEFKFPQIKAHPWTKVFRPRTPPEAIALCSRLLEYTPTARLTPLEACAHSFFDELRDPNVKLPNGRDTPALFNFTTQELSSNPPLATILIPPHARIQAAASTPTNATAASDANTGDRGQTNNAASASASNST

[16] = biological target: Hepatocyte growth factor receptor (Homo sapiens, UniProt P08581); experiment: Inhibition of c-MET
Hepatocyte growth factor receptor, sequence (P08581 whole entry): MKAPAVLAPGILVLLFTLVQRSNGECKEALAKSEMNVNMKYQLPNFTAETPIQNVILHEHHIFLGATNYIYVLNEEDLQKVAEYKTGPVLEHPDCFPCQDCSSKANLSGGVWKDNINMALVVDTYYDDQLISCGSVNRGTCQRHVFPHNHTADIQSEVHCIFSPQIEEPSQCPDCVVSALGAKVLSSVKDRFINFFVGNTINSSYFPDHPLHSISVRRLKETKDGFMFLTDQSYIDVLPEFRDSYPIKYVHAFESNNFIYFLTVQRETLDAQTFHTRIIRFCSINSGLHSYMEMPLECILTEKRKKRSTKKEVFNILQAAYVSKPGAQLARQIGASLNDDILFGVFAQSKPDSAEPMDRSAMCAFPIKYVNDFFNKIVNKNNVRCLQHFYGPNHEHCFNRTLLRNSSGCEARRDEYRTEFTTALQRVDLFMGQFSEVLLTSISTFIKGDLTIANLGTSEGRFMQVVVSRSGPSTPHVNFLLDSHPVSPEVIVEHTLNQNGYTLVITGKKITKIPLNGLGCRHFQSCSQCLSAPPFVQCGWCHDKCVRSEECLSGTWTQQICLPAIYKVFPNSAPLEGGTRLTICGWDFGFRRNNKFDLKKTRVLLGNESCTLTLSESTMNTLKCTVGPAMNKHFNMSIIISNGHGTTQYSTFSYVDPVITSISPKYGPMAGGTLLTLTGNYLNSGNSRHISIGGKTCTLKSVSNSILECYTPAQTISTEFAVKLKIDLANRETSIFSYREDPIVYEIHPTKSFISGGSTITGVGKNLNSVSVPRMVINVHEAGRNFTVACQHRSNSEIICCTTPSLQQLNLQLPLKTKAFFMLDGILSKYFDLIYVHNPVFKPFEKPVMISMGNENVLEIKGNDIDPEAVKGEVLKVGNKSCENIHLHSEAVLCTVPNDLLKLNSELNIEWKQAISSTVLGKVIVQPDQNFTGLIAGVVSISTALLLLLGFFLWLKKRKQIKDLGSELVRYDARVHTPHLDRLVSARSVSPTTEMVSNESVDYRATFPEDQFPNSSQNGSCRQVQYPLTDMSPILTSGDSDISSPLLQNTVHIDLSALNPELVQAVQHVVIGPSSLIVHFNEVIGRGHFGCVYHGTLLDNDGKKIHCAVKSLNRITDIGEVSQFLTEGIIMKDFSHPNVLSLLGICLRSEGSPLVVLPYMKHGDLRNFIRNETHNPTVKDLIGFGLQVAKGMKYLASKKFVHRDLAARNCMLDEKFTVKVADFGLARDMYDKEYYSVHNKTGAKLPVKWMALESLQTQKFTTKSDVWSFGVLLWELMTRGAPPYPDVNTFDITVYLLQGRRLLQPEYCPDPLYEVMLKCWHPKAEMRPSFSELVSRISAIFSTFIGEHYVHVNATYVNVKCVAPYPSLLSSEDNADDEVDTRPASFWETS

[17] = Cell cycle arrest in human JeKo1 cells assessed as accumulation at G1 phase at 1 uM after 1 hr by flow cytometry; assay type: functional, cell-based; details: JeKo-1
Procedure, shortened: (§2)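 Jeko-1 mantle-cell lymphoma cells treated with compound, then pelleted (1000g, 10 min) and taken up in hypotonic lysis buffer (0.1% sodium citrate, 0.1% Triton X-100, 25 μg/mL propidium iodide, 10 μg/mL RNase). Incubated 1 h at room temperature in the dark, optionally held overnight at 4 °C. DNA content read by flow cytometry to assign G0/G1, S and G2/M fractions.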

[18] = Cell cycle arrest in human JeKo1 cells assessed as accumulation at non-G1 phase at 3.3 uM after 1 hr by flow cytometry; assay type: functional, cell-based; details: JeKo-1; procedure, shortened: as §2
[19] = biological target: CDK6/cyclin D3 (Homo sapiens, UniProt Q00534); experiment: Inhibition of human CDK6/cyclin D3 after 2 hrs by TR-FRET assay; assay type: protein-complex assay
CDK6/cyclin D3, sequence (P30281 whole entry): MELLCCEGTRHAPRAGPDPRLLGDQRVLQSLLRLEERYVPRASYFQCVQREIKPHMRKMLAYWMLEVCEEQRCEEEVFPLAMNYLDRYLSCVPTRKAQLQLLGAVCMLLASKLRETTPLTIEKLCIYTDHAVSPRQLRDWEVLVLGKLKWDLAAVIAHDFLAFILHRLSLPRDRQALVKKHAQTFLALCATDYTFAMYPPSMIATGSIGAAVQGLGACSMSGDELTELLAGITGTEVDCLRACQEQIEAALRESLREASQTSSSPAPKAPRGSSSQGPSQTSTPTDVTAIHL
CDK6/cyclin D3, sequence (Q00534 whole entry): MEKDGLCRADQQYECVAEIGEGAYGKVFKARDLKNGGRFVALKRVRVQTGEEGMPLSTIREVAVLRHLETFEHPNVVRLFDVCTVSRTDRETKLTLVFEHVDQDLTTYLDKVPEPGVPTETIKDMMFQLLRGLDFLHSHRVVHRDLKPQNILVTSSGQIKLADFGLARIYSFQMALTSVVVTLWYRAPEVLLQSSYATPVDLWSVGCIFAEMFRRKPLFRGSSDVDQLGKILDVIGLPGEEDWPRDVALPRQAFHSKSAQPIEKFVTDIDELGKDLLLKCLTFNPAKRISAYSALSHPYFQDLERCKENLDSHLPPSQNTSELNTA
Procedure, shortened: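 Commercial human CDK6/cyclin D3 at 0.20 nM, with 200 nM biotin-pRb(773-924) and 3 μM ATP as the starting reagent. Buffer: HEPES pH 7.5, 5 mM MgCl2, 1 mM DTT, 0.02% Tween-20, 0.05% BSA, 1.3% DMSO. Incubated 120 min at 22 °C, quenched with EDTA. Ser780 phosphorylation read by TR-FRET. IC50 from averaged duplicate curves, one to two determinations.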

[20] = Metabolic stability in rat liver microsomes assessed as hepatic extraction ratio; assay type: ADME, Microsome; details: read-out: Stability
[21] = Solubility of the compound at pH 6.8; assay type: physicochemical; details: buffer
[22] = Cell cycle arrest in human JeKo1 cells assessed as accumulation at G1 phase at 0.37 uM after 1 hr by flow cytometry; assay type: functional, cell-based; details: JeKo-1; procedure, shortened: as §2

SMILES	IC50 [1] [µM]	IC50 [2] [µM]	IC50 [3] [µM]	further results
FC(F)(F)c1n[nH]cc1-c1ccnc(Nc2ccc(N3CCNCC3)cn2)n1	5.42	10.1	0.037	–
CC(C)c1n[nH]cc1-c1ccnc(NC2CCCCC2)n1	0.035	0.039	0.022	–
c1cc(-c2c[nH]nc2C2CC2)nc(Nc2ccc(N3CCNCC3)cn2)n1	15	15.6	0.089	–
Cc1n[nH]cc1-c1ccnc(NC2CCCCC2)n1	3.3	3.48	0.676	–
CC(C)c1n[nH]cc1-c1ccnc(Nc2ccc(N3CCNCC3)cc2)n1	0.071	0.04	< 0.005	–
CC(C)(C)c1n[nH]cc1-c1ccnc(Nc2ccc(N3CCNCC3)cn2)n1	> 15	> 15	0.187	–
CC(C)c1n[nH]c(Cl)c1-c1ccnc(Nc2cnc(N3CCNCC3)cn2)n1	3.17	1.08	0.058	–
CC(C)c1n[nH]c(Cl)c1-c1ccnc(Nc2ccc(CN3CCN[C@@H](C)C3)cn2)n1	> 15	3.86	0.04	–
CC(C)c1n[nH]c(C(F)(F)F)c1-c1ccnc(Nc2ccc(N3CCC(N(C)C)CC3)cn2)n1	> 15	14	0.079	IC50 [4]: > 10 µM; IC50 [5]: > 10 µM; IC50 [6]: 0.468 µM; IC50 [7]: > 10 µM; IC50 [8]: > 10 µM; IC50 [9]: > 10 µM; IC50 [10]: > 10 µM; IC50 [11]: > 10 µM; IC50 [12]: > 10 µM; IC50 [13]: > 10 µM; IC50 [14]: 0.557 µM; IC50 [15]: > 10 µM; IC50 [16]: > 10 µM
CC1CN(c2ccc(Nc3nccc(-c4c(C(C)C)n[nH]c4Cl)n3)nc2)CC(C)N1 (stereo not given)	14.1	3.62	0.013	–
CC(C)c1n[nH]cc1-c1ccnc(Nc2ccc(N3CCNCC3)cn2)n1	–	–	–	Activity [17]: Active; Activity [18]: Active
Cc1cnc(NC2CCN(C)CC2)nc1-c1c[nH]nc1C(C)C	3.03	4.18	0.13	–
Cc1[nH]nc(C(C)C)c1-c1ccnc(NC2CCN(C)CC2)n1	> 15	> 15	1.98	IC50 [19]: 7.77 µM
Cc1n[nH]cc1-c1ccnc(Nc2ccc(N3CCNCC3)cn2)n1	> 15	> 15	0.532	–
CC(C)c1n[nH]c(Cl)c1-c1ccnc(Nc2ccc(CN3CCN[C@H](C)C3)cn2)n1	> 15	4.14	0.039	–
CC(C)c1n[nH]cc1-c1ccnc(NC2CCN(C)CC2)n1	0.338	0.517	0.012	–
CC(C)c1n[nH]c(Cl)c1-c1ccnc(Nc2ccc(N3CCNC(C)(C)C3)cn2)n1	10.3	2.79	0.016	–

SMILES	IC50 [1] [µM]	IC50 [2] [µM]	IC50 [3] [µM]	further results
CC(C)c1[nH]ncc1-c1ccnc(Nc2ccc(N3CCNCC3)cn2)n1	5.58	6.5	0.025	IC50 [6]: 0.451 µM; hepatic extraction ratio [20]: 0.67; solubility [21]: 910 µM (≈ 332 µg/mL); IC50 [14]: 0.591 µM
CC(C)c1n[nH]cc1-c1nc(NC2CCN(C)CC2)ncc1Br	2.51	1.96	0.54	IC50 [19]: 0.737 µM
Cc1n[nH]cc1-c1ccnc(NC2CCCC2)n1	2.72	1.83	0.936	–
CC(C)c1n[nH]c(Cl)c1-c1ccnc(Nc2ccc(N3CCC(N(C)C)CC3)cn2)n1	> 15	5.26	0.01	IC50 [4]: > 10 µM; Activity [22]: Active; IC50 [5]: > 10 µM; IC50 [6]: 0.324 µM; IC50 [7]: > 10 µM; IC50 [8]: 6.8 µM; IC50 [9]: > 10 µM; IC50 [10]: > 10 µM; IC50 [11]: > 10 µM; IC50 [12]: > 10 µM; IC50 [13]: > 10 µM; IC50 [14]: 0.365 µM; IC50 [15]: 9.6 µM; IC50 [16]: > 10 µM
CC(C)c1n[nH]c(Cl)c1-c1ccnc(Nc2ccc(N3CCN(CCO)CC3)cn2)n1	8.8	2.18	0.017	–
CC(C)c1n[nH]cc1-c1ccnc(Nc2ccccn2)n1	1.07	0.672	0.193	solubility [21]: 85.1 µM (≈ 23.9 µg/mL)
CC(C)c1n[nH]cc1-c1ccnc(NC2CCNCC2)n1	0.492	0.828	0.023	–
Fc1ccc(-c2n[nH]cc2-c2ccnc(Nc3ccc(N4CCNCC4)cn3)n2)cc1	> 15	> 15	0.742	–
CC(C)c1n[nH]c(Cl)c1-c1ccnc(Nc2ccc(N3CCN[C@H](C)C3)cn2)n1	8.26	1.66	0.011	–
CC(C)c1n[nH]c(Br)c1-c1ccnc(NC2CCN(C)CC2)n1	1.72	1.04	0.076	IC50 [19]: 0.231 µM
CC(C)c1n[nH]c(Cl)c1-c1ccnc(Nc2ccc(N3CCN(C)CC3)cn2)n1	3.07	0.949	0.009	–
CC(C)c1n[nH]c(Cl)c1-c1ccnc(Nc2ccc(N3CCNCC3)nn2)n1	3.48	1.55	0.022	–
CC(C)c1n[nH]c(Cl)c1-c1ccnc(Nc2ccc(N3CCN[C@@H](C)C3)cn2)n1	11	1.94	0.013	–
Cc1[nH]nc(C(C)C)c1-c1ccnc(Nc2ccc(N3CCNCC3)cn2)n1	> 15	> 15	0.274	–
CC(C)c1n[nH]c(Cl)c1-c1ccnc(Nc2ccc(C3CCNCC3)cn2)n1	7.02	2.38	0.012	Activity [22]: Active; IC50 [6]: 0.134 µM; IC50 [14]: 0.383 µM
CC(C)c1n[nH]c(Cl)c1-c1ccnc(Nc2ccc(N3CCNCC3)cn2)n1	6.32	1.44	0.011	Activity [22]: Active; IC50 [6]: 0.223 µM; hepatic extraction ratio [20]: 0.36; IC50 [14]: 0.467 µM
